Experimental data published in ChEMBL document CHEMBL1250496, “Novel 6,12-disubstituted chrysene as potent anticancer agent: synthesis, in vitro and in vivo study” (Eur J Med Chem, 2010).

Tests used:
[1] = Cytotoxicity against human BRO cells after 72 hrs by MTT assay; assay type: functional, cell-based
In short: (§1)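 Cells were exposed continuously to drug for 72 h, with dilutions made in RPMI 1640 + 10% FBS and final solvent below 0.625%. Relative growth was read by MTT, and IC50 was reported in μM.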

[2] = tested on: HT-29; assay: Cytotoxicity against human HT-29 cells after 72 hrs by MTT assay; assay type: functional, cell-based; in short: as §1
[3] = tested on: SK-OV-3; assay: Cytotoxicity against human SKOV3 cells after 72 hrs by MTT assay; assay type: functional, cell-based; in short: as §1
[4] = tested on: PC-3; assay: Cytotoxicity against human PC3 cells after 72 hrs by MTT assay; assay type: functional, cell-based; in short: as §1
[5] = tested on: HL-60; assay: Cytotoxicity against human HL60 cells after 72 hrs by MTT assay; assay type: functional, cell-based; details: HL-60, 72 h; in short: as §1
[6] = tested on: MCF7; assay: Cytotoxicity against human MCF7 cells after 72 hrs by MTT assay; assay type: functional, cell-based; in short: as §1
[7] = tested on: P388; assay: Cytotoxicity against mouse P388 cells after 72 hrs by MTT assay; assay type: functional, cell-based; in short: as §1
[8] = tested on: SK-OV-3; assay: Antitumor activity against human SKOV3 xenografted in mouse assessed as reduction in tumor volume at 40 mg/kg, ip for 5 days; assay type: functional; set-up: scale not given: the % may be the effect or the level left; details: route intraperitoneal
In short: (§2)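 Female nu/nu mice, 6-10 weeks old. SKOV-3 cells were harvested at 80% confluence with viability >90% by trypan blue, washed, resuspended in PBS and given i.p. at 0.65 × 10^6 per mouse. Mice were sacrificed at 7 weeks and tumors counted and total volume measured per mouse.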

[9] = tested on: SK-OV-3; assay: Antitumor activity against human SKOV3 xenografted in mouse assessed as reduction in tumor number at 40 mg/kg, ip for 5 days; assay type: functional; set-up: scale not given: the % may be the effect or the level left; details: route intraperitoneal; in short: as §2
[10] = tested on: Mus musculus; assay: Toxicity in mouse assessed as weight loss at 40 mg/kg, ip; assay type: organism-based; set-up: dose 40 mg/kg, route intraperitoneal; details: in vivo

SMILES	IC50 ([1]; Homo sapiens, BRO, 72 h) [µM]	IC50 ([2]; Homo sapiens, HT-29, 72 h) [µM]	IC50 ([3]; Homo sapiens, SK-OV-3, 72 h) [µM]	IC50 ([4]; Homo sapiens, PC-3, 72 h) [µM]	IC50 [5] [µM]	IC50 ([6]; Homo sapiens, MCF7, 72 h) [µM]	IC50 ([7]; Mus musculus, P388, 72 h) [µM]	IC50 ([1]; bro) [µM]	IC50 ([7]; p388) [µM]	IC50 ([2]; ht-29) [µM]	IC50 ([3]; sk-ov-3) [µM]	IC50 ([4]; pc-3) [µM]	Activity [8] [%]	Activity [9] [%]	Activity [10] [%]	IC50 ([6]; mcf7) [µM]
O=C(CCC(=O)N1CCCCC1)Nc1cc2c3ccccc3ccc2c2ccccc12	> 100	33.3	21	50.4	18.8	24.5	–	–	–	–	–	–	–	–	–	–
O=C(CCC(=O)N1CCCCC1)Nc1cc2c3ccccc3c(NC(=O)CCC(=O)N3CCCCC3)cc2c2ccccc12	44.3	41.1	22	24.4	25	21	37.8	–	–	–	–	–	–	–	–	–
CN1CCN(C(=O)CCC(=O)Nc2cc3c4ccccc4c(NC(=O)CCC(=O)N4CCN(C)CC4)cc3c3ccccc23)CC1	57.3	66.6	72.2	15.5	42.1	75	98	–	–	–	–	–	–	–	–	–
CN1CCN(CCCCNc2cc3c4ccccc4c(NCCCCN4CCN(C)CC4)cc3c3ccccc23)CC1	–	2.1	0.9	1.2	0.9	1.7	–	3.8	1.7	–	–	–	–	–	–	–
CN1CCN(CCCCNc2cc3c4ccccc4c(NCCCCN4CCN(C)CC4)cc3c3ccccc23)CC1.Cl	–	–	–	–	–	–	–	0.6	0.8	1.6	1	2.1	47	35	5	1.2
c1ccc2c(c1)ccc1c3ccccc3c(NCCCCN3CCCCC3)cc21	3.4	2.4	4.4	3.7	1.1	2.3	2.2	–	–	–	–	–	–	–	–	–
CN1CCN(CCCCNc2cc3c4ccccc4ccc3c3ccccc23)CC1	13.9	14.3	8.4	10	5.3	6.4	19.5	–	–	–	–	–	–	–	–	–
c1ccc2c(c1)c(NCCCCN1CCCCC1)cc1c3ccccc3c(NCCCCN3CCCCC3)cc21	1.7	1.2	1.9	0.8	0.8	1.4	2	–	–	–	–	–	–	–	–	–
CN1CCN(C(=O)CCC(=O)Nc2cc3c4ccccc4ccc3c3ccccc23)CC1	41.6	9.3	11.1	18.4	9.5	7.1	6	–	–	–	–	–	–	–	–	–
